Measured values: ChEMBL document CHEMBL4376878, “Potent Thiophene Antagonists of Human Complement C3a Receptor with Anti-Inflammatory Activity” (J Med Chem, 2020)
The source made the active and inactive calls. The rule behind the calls is not given here.

Legend:
[1] = target: T1, C3a anaphylatoxin chemotactic receptor (Homo sapiens, UniProt Q16581); test: Agonist activity at C3a receptor in human MDM cells assessed as induction of intracellular calcium release measured at 1 sec interval for => 200 secs by Fluo-3 AM dye-based FLIPR assay; format: cell-based
T1 sequence (Q16581 whole entry): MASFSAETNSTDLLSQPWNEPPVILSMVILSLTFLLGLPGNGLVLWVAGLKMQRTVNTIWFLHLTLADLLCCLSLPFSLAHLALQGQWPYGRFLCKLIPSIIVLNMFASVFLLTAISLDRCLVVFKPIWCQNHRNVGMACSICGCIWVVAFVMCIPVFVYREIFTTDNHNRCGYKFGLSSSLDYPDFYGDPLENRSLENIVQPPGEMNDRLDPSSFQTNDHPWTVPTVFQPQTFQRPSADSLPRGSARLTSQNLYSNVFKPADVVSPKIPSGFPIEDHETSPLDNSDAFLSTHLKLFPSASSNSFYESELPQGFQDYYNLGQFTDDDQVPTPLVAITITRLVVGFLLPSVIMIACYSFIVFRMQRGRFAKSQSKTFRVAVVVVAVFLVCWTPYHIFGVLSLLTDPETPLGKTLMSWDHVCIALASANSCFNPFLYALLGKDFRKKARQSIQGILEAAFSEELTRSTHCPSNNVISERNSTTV
In short: (§1)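 HMDMs were differentiated from CD14⁺ monocytes with M-CSF (100 ng/mL) for 7 days and seeded overnight at 5 × 10⁴ cells/well. Cells were loaded with 4 μM Fluo-3 AM for 1 h at 37 °C, then placed in HBSS with 2.5 mM probenecid and 20 mM HEPES, pH 7.4. Agonist was added on FLIPR and read at ex 495/em 520 nm. EC50 is relative to the maximum from 1 μM C3a; n ≥ 3.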

[2] = Stability of the compound in rat liver microsomes at 1 uM preincubated for 5 mins followed by NADPH addition and measured after 1 hr by LC-MS/MS analysis; format: ADME, Microsome
In short: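 Compound at 1 μM in 100 mM phosphate buffer, pH 7.4 (0.1% DMSO), was incubated with rat liver microsomes […] at 37 °C before further NADPH was added. Aliquots taken at 0, 5, 15, 30 and 60 min were quenched in MeCN/H₂O (9:1), centrifuged and analysed by LC-MS/MS. Microsomal activity was confirmed in parallel with SLIGRL-NH₂; n = 3.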

[3] = target: T1, C3a anaphylatoxin chemotactic receptor; test: Antagonist activity at C3a receptor in human MDM cells assessed as inhibition of C3a-induced intracellular calcium release preincubated for 30 mins followed by C3a addition and measured at 1 sec interval for => 200 secs by Fluo-3 AM dye-based FLIPR assay; format: functional, cell-based; conditions: read-out: IC50
In short: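 Macrophages were derived from CD14⁺ monocytes (M-CSF, 7 days) and dye-loaded with 4 μM Fluo-3 AM for 1 h at 37 °C in HBSS/probenecid/HEPES, pH 7.4. Antagonist was preincubated for 30 min at 37 °C before addition of synthetic full-length human C3a (100 nM). FLIPR fluorescence was read at ex 495/em 520 nm. Percent response was plotted against log concentration; n ≥ 3.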

[4] = target: T1, C3a anaphylatoxin chemotactic receptor; test: Partial agonist activity at C3a receptor in human MDM cells assessed as induction of intracellular calcium release at higher concentration measured at 1 sec interval for => 200 secs by Fluo-3 AM dye-based FLIPR assay relative to control; format: cell-based; in short: as §1
[5] = target: T2, C5a anaphylatoxin chemotactic receptor 1 (Homo sapiens) (UniProt P21730); test: Antagonist activity at C5a receptor in human MDM cells assessed as inhibition of C5a-induced intracellular calcium release preincubated for 30 mins followed by C5a addition and measured at 1 sec interval for => 200 secs by Fluo-3 AM dye-based FLIPR assay; format: functional, cell-based
T2 sequence (whole entry): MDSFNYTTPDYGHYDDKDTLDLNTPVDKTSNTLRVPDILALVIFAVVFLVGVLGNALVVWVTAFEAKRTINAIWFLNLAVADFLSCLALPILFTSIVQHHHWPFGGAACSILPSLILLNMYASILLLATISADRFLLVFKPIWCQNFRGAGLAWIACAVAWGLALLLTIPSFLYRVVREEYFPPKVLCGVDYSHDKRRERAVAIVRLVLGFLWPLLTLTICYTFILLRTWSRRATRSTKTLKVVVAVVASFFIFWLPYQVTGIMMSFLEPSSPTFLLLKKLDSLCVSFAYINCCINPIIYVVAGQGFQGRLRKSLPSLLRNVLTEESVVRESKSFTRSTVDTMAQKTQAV
In short: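 HMDMs from CD14+ monocytes after 7 days in M-CSF; 5 × 10⁴ cells/well seeded overnight. Cells loaded 1 h at 37 °C with 4 μM Fluo-3 AM, then washed into HBSS with 2.5 mM probenecid and 20 mM HEPES, pH 7.4. Antagonist preincubated 30 min at 37 °C before C5a. Fluorescence (ex 495/em 520 nm) read every 1 s for ≥200 s.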

[6] = target: T3, C3a anaphylatoxin chemotactic receptor (Homo sapiens) (UniProt Q16581); test: Displacement of Eu-DTPA-C3a from Galpha16-coupled C3a receptor (unknown origin) expressed in HEK293 cells measured after 60 mins by time-resolved fluorescence assay; format: cell-based
T3 sequence (whole entry): T1 sequence (Q16581 whole entry)

[7] = Stability of the compound in rat plasma at 1 mM measured after 4 hrs by LC-MS analysis; format: ADME, cell-free
In short: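 Compound added to rat plasma from 1 mM DMSO stock (stock concentration) and incubated at 37 °C. Samples taken at 0, 5, 15, 30, 60, 120 and 240 min, quenched in MeCN/H₂O 9:1, centrifuged and analyzed by LC-MS. Plasma activity checked with SLIGRL-NH₂.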

[8] = Volume of distribution in Wistar rat at 0.5 mg/kg, iv by LC-MS/MS analysis; format: ADME, organism-based; conditions: in vivo
In short: (§2)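 Male Wistar rats with jugular vein catheter, fasted overnight; dosed p.o. by gavage in olive oil or i.v. via catheter in 50% DMSO. Blood drawn from conscious unrestrained rats 5 min before dosing, then 5, 15, 30 min and 1–8 h after. Volume replaced with heparinized saline. Rats fed after 4 h sample. n = 3 per route.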

[9] = Elimination half-life in Wistar rat at 0.5 mg/kg, iv by LC-MS/MS analysis; format: ADME, organism-based; conditions: in vivo, read-out: beta t1/2; in short: as §2
[10] = AUC (0 to 8 hrs) in Wistar rat at 10 mg/kg, po by LC-MS/MS analysis; format: ADME, organism-based; set-up: dose 10 mg/kg, time < 8 hr, route oral; conditions: in vivo; in short: as §2
Rattus norvegicus = test: Antiinflammatory activity in Wistar rat model of BR103-induced paw edema assessed as reduction in hind paw swelling at 10 mg/kg, po administered via gavage pretreated for 2 hrs followed by BR103 challenge and measured after 30 mins by digital caliper method relative to control; format: functional; set-up: scale not given: the % may be the effect or the level left
In short: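 Male Wistar rats were given antagonist at 10 mg/kg by oral gavage in olive oil 2 h before intraplantar BR103 (350 μg in 100 μL of 5% DMSO). Sham paws received vehicle; sham and control rats received olive oil only. Paw thickness and width were measured with digital calipers at 0, 0.5, 1 and 2 h after agonist; n = 3 per group.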

[11] = Tmax in Wistar rat at 10 mg/kg, po by LC-MS/MS analysis; format: ADME, organism-based; conditions: in vivo; in short: as §2
[12] = Cmax in Wistar rat at 10 mg/kg, po by LC-MS/MS analysis; format: ADME, organism-based; set-up: dose 10 mg/kg, route oral; conditions: in vivo; in short: as §2
[13] = Clearance in Wistar rat at 0.5 mg/kg, iv by LC-MS/MS analysis; format: ADME, organism-based; conditions: in vivo; in short: as §2
[14] = AUC (0 to 8 hrs) in Wistar rat at 0.5 mg/kg, iv by LC-MS/MS analysis; format: ADME, organism-based; set-up: time < 8 hr, dose 0.5 mg/kg, route intravenous; conditions: in vivo; in short: as §2

Row | SMILES | EC50 ([1]; read-out: EC50) [µM] | EC50 ([1]; read-out: pEC50 (converted)) [µM] | IC50 [3] [µM] | other results
1 | Cc1cc(C(c2ccc(O)cc2)c2ccc(O)cc2)sc1C(=O)N[C@@H](CCCNC(=N)N)C(=O)O | > 100 | > 100 | 0.79 | Stability [2]: Stable
2 | Cc1cc(C(=O)N[C@@H](CCCNC(=N)N)C(=O)O)sc1C(c1ccccc1)c1ccccc1 | > 100 | > 100 | 0.14 | 
3 | CCC(Cc1ccccc1)c1ccc(C(=O)N[C@@H](CCCNC(=N)N)C(=O)O)s1 (mixture of isomers) | > 100 | > 100 | 0.2 | 
4 | CC(C)=C(c1ccccc1)c1ccc(C(=O)N[C@@H](CCCNC(=N)N)C(=O)O)s1 | > 100 | > 100 | 4.4 | 
5 | N=C(N)NCCC[C@H](NC(=O)c1ccc(Cc2ccccc2)s1)C(=O)O | > 100 | > 100 | > 10 | 
6 | N=C(N)NCCC[C@H](NC(=O)c1ccc(C(c2cccc(Cl)c2)c2cccc(Cl)c2)s1)C(=O)O | 0.05 |  | 0.006 | Activity [4]: <= 60%
7 | Cc1cc(C(c2cccc(Cl)c2)c2cccc(Cl)c2)sc1C(=O)N[C@@H](CCCNC(=N)N)C(=O)O | 0.046 |  | 0.003 | Activity [4]: <= 80%
8 | N=C(N)NCCC[C@H](NC(=O)c1ccc(C2CCCCCCCCCCC2)s1)C(=O)O | > 100 | > 100 | > 100 | 
9 | N=C(N)NCCC[C@H](NC(=O)c1ccc(C(c2ccccc2)c2ccccn2)s1)C(=O)O (mixture of isomers) | > 100 | > 100 | 0.04 | Activity [4]: 30 to 80%
10 | N=C(N)NCCC[C@H](NC(=O)c1ccc(C(Cc2ccccc2)Cc2ccccc2)s1)C(=O)O | > 100 | > 100 | 0.1 | 
11 | N=C(N)NCCC[C@H](NC(=O)c1sc(C(c2ccccc2)c2ccccc2)cc1-c1ccccc1)C(=O)O | > 100 | > 100 | > 100 | 
12 | N=C(N)NCCC[C@H](NC(=O)c1cc(-c2ccccc2)c(C(c2ccccc2)c2ccccc2)s1)C(=O)O | > 100 | > 100 | 0.14 | 
13 | N=C(N)NCCC[C@H](NC(=O)c1ccc(C(c2ccccc2)c2ccc3ccccc3c2)s1)C(=O)O (mixture of isomers) | > 100 | > 100 | 0.09 | 
14 | N=C(N)NCCC[C@H](NC(=O)c1cnc(C(c2ccccc2)c2ccccc2)s1)C(=O)O | > 100 | > 100 | 0.6 | 
15 | Cc1cc(C(c2ccc(F)cc2)c2ccc(F)cc2)sc1C(=O)N[C@@H](CCCNC(=N)N)C(=O)O | > 100 | > 100 | 0.035 | Activity [4]: 30 to 80%
16 | COc1ccc(C(c2ccc(OC)cc2)c2ccc(C(=O)N[C@@H](CCCNC(=N)N)C(=O)O)s2)cc1 | > 100 | > 100 | 6.1 | 
17 | N=C(N)NCCC[C@H](NC(=O)c1sc(C(c2ccccc2)c2ccccc2)c2c1CCCC2)C(=O)O | > 100 | > 100 | 2.4 | 
18 | CC(=O)N[C@@H](Cc1ccccc1)C(=O)N[C@H]1CCCNC(=O)[C@H](CCCN=C(N)N)NC(=O)[C@H](Cc2c[nH]c3ccccc23)NC(=O)[C@@H](CC2CCCCC2)NC(=O)[C@@H]2CCCN2C1=O |  |  |  | inhibition [5]: Active
19 | Cc1[nH]c(C(c2ccccc2)c2ccccc2)nc1C(=O)N[C@@H](CCCNC(=N)N)C(=O)O |  |  |  | inhibition [6]: Dose-dependent effect
20 | N=C(N)NCCC[C@H](NC(=O)c1ccc(C(c2ccc(F)cc2)c2ccc(F)cc2)s1)C(=O)O | > 10 | > 10 | 0.1 | 
21 | CC(c1ccccc1)c1ccc(C(=O)N[C@@H](CCCNC(=N)N)C(=O)O)s1 (mixture of isomers) | > 100 | > 100 | > 10 | 
22 | COc1ccc(C(c2ccc(OC)cc2)c2cc(C)c(C(=O)N[C@@H](CCCNC(=N)N)C(=O)O)s2)cc1 | > 100 | > 100 | 2 | 
23 | N=C(N)NCCC[C@H](NC(=O)c1ccc(C(c2ccccc2)C2CCCCC2)s1)C(=O)O (mixture of isomers) | 0.07 |  | 0.004 | Activity [4]: <= 30%
24 | N=C(N)NCCC[C@H](NC(=O)c1sc(C(c2ccccc2)c2ccccc2)cc1Br)C(=O)O |  | 100 | 0.51 | Activity [4]: 30 to 80%
25 | N=C(N)NCCC[C@H](NC(=O)c1ccc(C(c2ccc(Cl)cc2)c2ccc(Cl)cc2)s1)C(=O)O | > 100 | > 100 | 0.03 | Stability [7]: Stable; Vd [8]: 0.3 L; half-life [9]: 1.02 h; AUC(0-t) at 8 h [10]: 814 ng·h/mL; Activity (Rattus norvegicus): 45%; Tmax [11]: 4 h; Stability [2]: Stable; Cmax [12]: 143 ng/mL; clearance [13]: 4.6 mL/min/kg; AUC(0-t) at 8 h [14]: 1800 ng·h/mL
26 | CCC(c1ccccc1)c1ccc(C(=O)N[C@@H](CCCNC(=N)N)C(=O)O)s1 (mixture of isomers) | > 100 | > 100 | 2.3 | 
